Measured values from ChEMBL document CHEMBL4043195, “Development of water-soluble 3,5-dinitrophenyl tetrazole and oxadiazole antitubercular agents” (Bioorg Med Chem, 2017).
Values after ≈ are worked out from the molar mass of the structure shown.

Tests used:
[1] = test system: Mycobacterium tuberculosis; test: Antimycobacterial activity against Mycobacterium tuberculosis H37Rv CNCTC My 331/88 incubated for 14 days by micromethod; format: functional; settings: for MIC99: Mycobacterium tuberculosis, H37Rv CNCTC My 331/88, 336 h
In short: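 Strain H37Rv was tested in Sula's semisynthetic medium by micromethod. The basic suspension was set to 1.0 McFarland and diluted 10^-3, with 0.1 mL added per well. Compounds were added from DMSO at 32 to 0.03 µM. […] INH and RIF were used as standards.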

Mycobacterium avium = test: Antimycobacterial activity against Mycobacterium avium CNCTC My 330/88 incubated for 14 days by micromethod; format: functional; settings: for MIC99: Mycobacterium avium, CNCTC My 330/88, 336 h
In short: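 Micromethod MIC assay in Sula's semisynthetic medium. The inoculum was a 1.0 McFarland suspension diluted 10^-5, with 0.1 mL added per well. Compounds were dissolved in DMSO and tested at 1000 to 1 µM in two-fold steps. Plates were incubated at 37 °C for 14 days. […] INH and RIF were the reference drugs.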

Mycobacterium kansasii [2] = test: Antimycobacterial activity against Mycobacterium kansasii CNCTC My 235/80 incubated for 14 days by micromethod; format: functional; settings: for MIC99: Mycobacterium kansasii, CNCTC My 235/80, 336 h
In short: (§1)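 M. kansasii MIC by micromethod in Sula's semisynthetic medium. Inoculum was a 1.0 McFarland suspension diluted 10^-4, 0.1 mL per well. Compounds were dissolved in DMSO and tested at 32 to 0.03 µM in twofold steps. […] INH and RIF were reference drugs.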

Mycobacterium kansasii [3] = test: Antimycobacterial activity against Mycobacterium kansasii 6509/96 incubated for 14 days by micromethod; format: functional; settings: for MIC99: Mycobacterium kansasii, 6509/96, 336 h; in short: as §1
[4] = test system: Mycobacterium tuberculosis; test: Antimycobacterial activity MDR/XDR against Mycobacterium tuberculosis isolate Praha 4 incubated for 14 days by micromethod; settings: isolate Praha 4, 336 h
[5] = test system: Mycobacterium tuberculosis; test: Antimycobacterial activity MDR/XDR against Mycobacterium tuberculosis isolate Praha 1 incubated for 14 days by micromethod; format: functional; settings: for MIC99: isolate Praha 1, 336 h
[6] = test system: Mycobacterium tuberculosis; test: Antimycobacterial activity MDR/XDR against Mycobacterium tuberculosis isolate Praha 131 incubated for 14 days by micromethod; format: functional; settings: for MIC99: isolate Praha 131, 336 h
[7] = test system: Mycobacterium tuberculosis; test: Antimycobacterial activity MDR/XDR against Mycobacterium tuberculosis isolate 9449/2007 incubated for 14 days by micromethod; format: functional; settings: for MIC99: isolate 9449/2007, 336 h
[8] = test system: Mycobacterium tuberculosis; test: Antimycobacterial activity MDR/XDR against Mycobacterium tuberculosis isolate 7357/1998 incubated for 14 days by micromethod; format: functional; settings: for MIC99: isolate 7357/1998, 336 h
[9] = test system: Mycobacterium tuberculosis; test: Antimycobacterial activity MDR/XDR against Mycobacterium tuberculosis isolate 8666/2010 incubated for 14 days by micromethod; format: functional; settings: for MIC99: isolate 8666/2010, 336 h
[10] = test system: Mycobacterium tuberculosis; test: microbe, parasite or virus in culture; settings: isolate 234/2005, 336 h
[11] = Solubility in pure water at room temperature by HPLC method; format: physicochemical
[12] = Solubility in pH 3.0 citrate buffer by HPLC method; format: physicochemical
In short: (§2)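 Salt (15 mg) was shaken 2 h at room temperature in 1 mL 0.05 M citrate pH 3, 1 mL 0.1 M acetate pH 5, or 5 mL PBS pH 7.4. Suspensions were decanted and filtered (0.22 µm PTFE). Citrate and acetate solutions were diluted 500-fold in water/acetonitrile 1:1. Analysis by HPLC with diode-array detection on a C18 column at 30 °C. At least 4 repeats.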

[13] = Solubility in pH 5 acetate buffer by HPLC method; format: physicochemical; in short: as §2
[14] = Solubility in pH 7.4 PBS buffer by HPLC method; format: physicochemical; in short: as §2
Caco-2 = test: Cytotoxicity against human Caco2 cells assessed as reduction in cell viability incubated for 48 hrs by CellTiter 96 aqueous one solution cell proliferation assay; format: cell-based; settings: Caco-2, 48 h
In short: (§3)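 Caco-2, HepG2, A431 and COS-1 cells were exposed 48 h to compound or DMSO vehicle (0.1%) in Opti-MEM reduced-serum medium. MTS reagent was added for 4 h and formazan absorbance read at 490 nm. A 10% SDS toxic control was added 45 min before MTS. Vehicle and SDS were set to 100% and 0% viability; values given as relative viability at 30 µM. Triplicates, repeated at least three times.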

[15] = Cytotoxicity against human Caco2 cells assessed as cell viability at 30 uM incubated for 48 hrs by CellTiter 96 aqueous one solution cell proliferation assay; format: cell-based; settings: Caco-2 cells, read-out: Activity; in short: as §3
HepG2 = test: Cytotoxicity against human HepG2 cells assessed as reduction in cell viability incubated for 48 hrs by CellTiter 96 aqueous one solution cell proliferation assay; format: cell-based; settings: HepG2, 48 h; in short: as §3
[16] = Cytotoxicity against human HepG2 cells assessed as cell viability at 30 uM incubated for 48 hrs by CellTiter 96 aqueous one solution cell proliferation assay; format: cell-based; settings: read-out: Activity; in short: as §3
A-431 = test: Cytotoxicity against human A431 cells assessed as reduction in cell viability incubated for 48 hrs by CellTiter 96 aqueous one solution cell proliferation assay; format: cell-based; settings: A-431, 48 h; in short: as §3
[17] = Cytotoxicity against human A431 cells assessed as cell viability at 30 uM incubated for 48 hrs by CellTiter 96 aqueous one solution cell proliferation assay; format: cell-based, A-431; settings: read-out: Activity; in short: as §3
COS-1 = test: Cytotoxicity against African green monkey COS1 cells assessed as reduction in cell viability incubated for 48 hrs by CellTiter 96 aqueous one solution cell proliferation assay; format: cell-based; settings: Chlorocebus aethiops, COS-1, 48 h; in short: as §3
[18] = Cytotoxicity against African green monkey COS1 cells assessed as cell viability at 30 uM incubated for 48 hrs by CellTiter 96 aqueous one solution cell proliferation assay; format: cell-based; settings: chlorocebus aethiops, COS-1 cells; read-out: Activity; in short: as §3

Compound | MIC99 [1] | MIC99 (Mycobacterium avium) | MIC99 (Mycobacterium kansasii [2]) | MIC99 (Mycobacterium kansasii [3]) | other results
O=[N+]([O-])c1cc(-c2nnc(SCCCN3CCCCC3)o2)cc([N+](=O)[O-])c1 | 8 µM (≈ 3.15 µg/mL) | 62.5 µM (≈ 24.6 µg/mL) | 32 µM (≈ 12.6 µg/mL) | 16 µM (≈ 6.29 µg/mL) | 
O=[N+]([O-])c1cc(-c2nnn(CCCN3CCOCC3)n2)cc([N+](=O)[O-])c1 | 16 µM (≈ 5.81 µg/mL) | 500 µM (≈ 182 µg/mL) | 16 µM (≈ 5.81 µg/mL) | 16 µM (≈ 5.81 µg/mL) | 
CC1COc2c(N3CCN(C)CC3)c(F)cc3c(=O)c(C(=O)O)cn1c23 (stereo not drawn) [OFLOXACIN] |  |  |  |  | MIC99 [4]: > 16 µM
O=[N+]([O-])c1cc(-c2nnc(SCCCN3CCOCC3)o2)cc([N+](=O)[O-])c1 | 8 µM (≈ 3.16 µg/mL) | 125 µM (≈ 49.4 µg/mL) | 8 µM (≈ 3.16 µg/mL) | 16 µM (≈ 6.33 µg/mL) | 
O=[N+]([O-])c1cc(-c2nnc(SCCCN3CCN(Cc4ccccc4)CC3)o2)cc([N+](=O)[O-])c1 | 0.125 µM (≈ 0.0606 µg/mL) | 2 µM (≈ 0.969 µg/mL) | 1 µM (≈ 0.485 µg/mL) | 0.5 µM (≈ 0.242 µg/mL) | 
CN1CCN(CCCSc2nnc(-c3cc([N+](=O)[O-])cc([N+](=O)[O-])c3)o2)CC1 | > 32 µM | 125 µM (≈ 51.1 µg/mL) | 16 µM (≈ 6.54 µg/mL) | > 32 µM | 
CO[C@H]1/C=C/O[C@@]2(C)Oc3c(C)c(O)c4c(O)c(c(/C=N/N5CCN(C)CC5)c(O)c4c3C2=O)NC(=O)/C(C)=C\C=C\[C@H](C)[C@H](O)[C@@H](C)[C@@H](O)[C@@H](C)[C@H](OC(C)=O)[C@@H]1C [RIFAMPIN] | 0.25 µM (≈ 0.206 µg/mL) | 32 µM (≈ 26.3 µg/mL) | 0.25 µM (≈ 0.206 µg/mL) | 0.125 µM (≈ 0.103 µg/mL) | MIC99 [5]: > 8 µM; MIC99 [4]: > 8 µM; MIC99 [6]: > 8 µM; MIC99 [7]: > 8 µM; MIC99 [8]: > 8 µM; MIC99 [9]: > 8 µM; MIC99 [10]: > 8 µM
O=[N+]([O-])c1cc(-c2nnn(CCCN3CCCCC3)n2)cc([N+](=O)[O-])c1 | 4 µM (≈ 1.45 µg/mL) | 62.5 µM (≈ 22.6 µg/mL) | 16 µM (≈ 5.78 µg/mL) | 16 µM (≈ 5.78 µg/mL) | 
O=[N+]([O-])c1cc(CSc2nnc(CCCN3CCN(Cc4ccccc4)CC3)o2)cc([N+](=O)[O-])c1 | 2 µM (≈ 0.997 µg/mL) | 32 µM (≈ 16 µg/mL) | 2 µM (≈ 0.997 µg/mL) | 2 µM (≈ 0.997 µg/mL) | 
CN1CCN(CCCn2nnc(-c3cc([N+](=O)[O-])cc([N+](=O)[O-])c3)n2)CC1 | > 32 µM | 250 µM (≈ 94.1 µg/mL) | 32 µM (≈ 12 µg/mL) | > 32 µM | 
CN1CCN(CCCc2nnc(SCc3cc([N+](=O)[O-])cc([N+](=O)[O-])c3)o2)CC1 | > 32 µM | 1000 µM (≈ 422 µg/mL) | > 32 µM | > 32 µM | 
Cl.Cl.O=[N+]([O-])c1cc(CSc2nnc(CCCCCN3CCN(Cc4ccccc4)CC3)o2)cc([N+](=O)[O-])c1 | 2 µM | 32 µM | 2 µM |  | solubility [11]: 17100 µM; solubility [12]: 18000 µM; solubility [13]: 9000 µM; solubility [14]: 113 µM; MIC>99 (Mycobacterium kansasii [3]): 2 µM; MIC99 [5]: 2 µM; MIC99 [4]: 2 µM; MIC99 [6]: 2 µM; MIC99 [7]: 2 µM; MIC99 [8]: 2 µM; MIC99 [9]: 2 µM; IC50 (Caco-2): > 30 µM; viability at 48 h, 30 µM [15]: 105%; IC50 (HepG2): > 30 µM; viability at 48 h, 30 µM [16]: 112%; IC50 (A-431): > 30 µM; viability at 48 h, 30 µM [17]: 86%; IC50 (COS-1): > 30 µM; viability at 48 h, 30 µM [18]: 99%; MIC99 [10]: 2 µM
NNC(=O)c1ccncc1 [ISONIAZID] |  | > 250 µM | > 250 µM | 4 µM (≈ 0.549 µg/mL) | 
O=[N+]([O-])c1cc(CSc2nnc(CCCN3CCOCC3)o2)cc([N+](=O)[O-])c1 | 8 µM (≈ 3.28 µg/mL) | 500 µM (≈ 205 µg/mL) | 8 µM (≈ 3.28 µg/mL) | 8 µM (≈ 3.28 µg/mL) | 
NCC[C@H](O)C(=O)N[C@@H]1C[C@H](N)[C@@H](O[C@H]2O[C@H](CN)[C@@H](O)[C@H](O)[C@H]2O)[C@H](O)[C@H]1O[C@H]1O[C@H](CO)[C@@H](O)[C@H](N)[C@H]1O [AMIKACIN] |  |  |  |  | MIC99 [6]: > 32 µM
O=[N+]([O-])c1cc(CSc2nnc(CCCCCN3CCOCC3)o2)cc([N+](=O)[O-])c1 | 8 µM (≈ 3.5 µg/mL) | 125 µM (≈ 54.7 µg/mL) | 8 µM (≈ 3.5 µg/mL) | 8 µM (≈ 3.5 µg/mL) | 
O=[N+]([O-])c1cc(CSc2nnc(CCCN3CCCCC3)o2)cc([N+](=O)[O-])c1 | 16 µM (≈ 6.52 µg/mL) | 250 µM (≈ 102 µg/mL) | 16 µM (≈ 6.52 µg/mL) | 16 µM (≈ 6.52 µg/mL) | 
CN[C@@H]1[C@H](O[C@H]2[C@H](O[C@H]3[C@H](O)[C@@H](O)[C@H](N=C(N)N)[C@@H](O)[C@@H]3N=C(N)N)O[C@@H](C)[C@]2(O)C=O)O[C@@H](CO)[C@H](O)[C@H]1O [STREPTOMYCIN] |  |  |  |  | MIC99 [4]: > 32 µM; MIC99 [6]: > 32 µM; MIC99 [7]: > 32 µM; MIC99 [8]: > 32 µM; MIC99 [9]: > 32 µM
O=[N+]([O-])c1cc(CSc2nnc(CCCCCN3CCN(Cc4ccccc4)CC3)o2)cc([N+](=O)[O-])c1 |  |  |  | 2 µM (≈ 1.05 µg/mL) | MIC>99 [1]: 1 µM (≈ 0.527 µg/mL); MIC>99 (Mycobacterium avium): 16 µM (≈ 8.43 µg/mL); MIC>99 (Mycobacterium kansasii [2]): 2 µM (≈ 1.05 µg/mL)
CN1CCN(CCCCCc2nnc(SCc3cc([N+](=O)[O-])cc([N+](=O)[O-])c3)o2)CC1 | 32 µM (≈ 14.4 µg/mL) | 250 µM (≈ 113 µg/mL) | > 32 µM | > 32 µM | 
GENTAMICIN |  |  |  |  | MIC>99 [5]: 1 µM; MIC>99 [6]: > 8 µM; MIC>99 [7]: 1 µM; MIC>99 [8]: 1 µM; MIC>99 [9]: 2 µM
O=[N+]([O-])c1cc(CSc2nnc(CCCCCN3CCCCC3)o2)cc([N+](=O)[O-])c1 | 16 µM (≈ 6.97 µg/mL) | 62.5 µM (≈ 27.2 µg/mL) | 16 µM (≈ 6.97 µg/mL) | 32 µM (≈ 13.9 µg/mL) | 
O=[N+]([O-])c1cc(-c2nnn(CCCN3CCN(Cc4ccccc4)CC3)n2)cc([N+](=O)[O-])c1 | 1 µM (≈ 0.452 µg/mL) | 8 µM (≈ 3.62 µg/mL) | 2 µM (≈ 0.905 µg/mL) | 1 µM (≈ 0.452 µg/mL) | 
